Reference: ChEMBL document CHEMBL1123068, “2-Fluoroformycin and 2-aminoformycin. Synthesis and biological activity” (J Med Chem, 1985)

These compounds were tested on L1210 (assay: Cytotoxic concentration required to reduce rate of L1210 cell proliferation after 48 hr). Settings: Mus musculus, L1210, 48 h.
Assay type: functional, cell-based
Procedure, shortened: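 L1210 cells grown rapidly in suspension culture were exposed to a range of inhibitor concentrations, some tests with the adenosine deaminase inhibitor pentostatin added. The drop in proliferation rate versus untreated controls was found by cell counts at 24 and 48 h after addition, and IC50 was taken from this.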

In order of falling IC50:
1. Nc1nc(N)c2[nH]nc([C@@H]3O[C@H](CO)[C@@H](O)[C@H]3O)c2n1  31 µM
2. Nc1nc(F)nc2c([C@@H]3O[C@H](CO)[C@@H](O)[C@H]3O)n[nH]c12.OC[C@H]1O[C@@H](n2cnc3c2NC=NC[C@H]3O)C[C@@H]1O  22 µM
3. Nc1nc(F)nc2c([C@@H]3O[C@H](CO)[C@@H](O)[C@H]3O)n[nH]c12  12 µM
4. Nc1nc(N)c2[nH]nc([C@@H]3O[C@H](CO)[C@@H](O)[C@H]3O)c2n1.OC[C@H]1O[C@@H](n2cnc3c2NC=NC[C@H]3O)C[C@@H]1O  5 µM
5. Nc1ncnc2c([C@@H]3O[C@H](CO)[C@@H](O)[C@H]3O)[nH]nc12 [FORMYCIN]  1 µM
6. Nc1ncnc2c([C@@H]3O[C@H](CO)[C@@H](O)[C@H]3O)n[nH]c12.OC[C@H]1O[C@@H](n2cnc3c2NC=NC[C@H]3O)C[C@@H]1O  0.2 µM
